Results: ChEMBL document CHEMBL4414566, “Cytotoxicity and Anti-inflammatory Properties of Apigenin-Derived Isolaxifolin” (J Nat Prod, 2019)
Active and inactive are the calls of the source. The rule behind the calls is not given here.

Key:
RAW264.7 [1] = experiment: Antiinflammatory activity against LPS-activated mouse RAW264.7 cells assessed as reduction in IL6 mRNA expression at 3.1 uM preincubated with LPS for 24 hrs followed by compound addition and measured after 24 hrs by qRT-PCR analysis; format: functional, cell-based
In short: (§1)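 RAW 264.7 cells (DMEM, 10% FBS, 37 °C, 5% CO2) seeded at 1 × 10^5/well and held 4 h. LPS 1.0 μg/mL was added for 24 h, then medium was replaced with test agent (0.8, 1.6, 3.1 μM or 2.3, 4.6, 9.2 μM) for 24 h. TNF-α and IL-6 transcripts were quantified by real-time qPCR against GAPDH. Triplicates, mean ± SD.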

MDA-MB-231 [2] = experiment: Induction of apoptosis in human MDA-MB-231 cells assessed as early apoptotic cells at 8.6 uM incubated for 48 hrs by annexin V-FITC/PI based flow cytometric analysis (Rvb= 0.24%); format: functional
MDA-MB-231 [3] = experiment: Induction of apoptosis in human MDA-MB-231 cells assessed as viable cells at 12.4 uM incubated for 48 hrs by annexin V-FITC/PI based flow cytometric analysis (Rvb= 96.21%); format: functional; conditions: MDA-MB-231, 48 h, read-out: Activity
MDA-MB-231 [4] = experiment: Induction of cell cycle arrest in human MDA-MB-231 cells assessed as accumulation of cells at S phase at 8.6 uM incubated for 48 hrs by PI/RNase staining based flow cytometric analysis (reference value: 39.2%); format: functional
In short: (§2)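 Cell-cycle analysis: MDA-MB-231 cells were preincubated 24 h, then treated with 8.6, 12.4 or 17.3 μM for 48 h. Cells were pelleted, fixed in 75% ethanol at −20 °C overnight, and stained with PI/RNase for 15 min in the dark at ambient temperature. About 10 000 cells per well were analyzed by flow cytometry for DNA content.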

MDA-MB-231 [5] = experiment: Induction of apoptosis in human MDA-MB-231 cells assessed as viable cells at 8.6 uM incubated for 48 hrs by annexin V-FITC/PI based flow cytometric analysis (Rvb= 96.21%); format: functional; conditions: MDA-MB-231, 48 h, read-out: Activity
MDA-MB-231 [6] = experiment: Induction of cell cycle arrest in human MDA-MB-231 cells assessed as accumulation of cells at S phase at 17.3 uM incubated for 48 hrs by PI/RNase staining based flow cytometric analysis (reference value: 39.2%); format: functional; in short: as §2
MDA-MB-231 [7] = experiment: Induction of apoptosis in human MDA-MB-231 cells assessed as early apoptotic cells at 17.3 uM incubated for 48 hrs by annexin V-FITC/PI based flow cytometric analysis (Rvb= 0.24%); format: functional
RAW264.7 [8] = experiment: Antiinflammatory activity against LPS-activated mouse RAW264.7 cells assessed as reduction in TNFalpha mRNA expression at 3.1 uM preincubated with LPS for 24 hrs followed by compound addition and measured after 24 hrs by qRT-PCR analysis; format: functional, cell-based; in short: as §1
MDA-MB-231 [9] = experiment: Induction of apoptosis in human MDA-MB-231 cells assessed as viable cells at 17.3 uM incubated for 48 hrs by annexin V-FITC/PI based flow cytometric analysis (Rvb= 96.21%); format: functional; conditions: MDA-MB-231, 48 h, read-out: Activity
MDA-MB-231 [10] = experiment: Induction of apoptosis in human MDA-MB-231 cells assessed as necrotic cells at 12.4 uM incubated for 48 hrs by annexin V-FITC/PI based flow cytometric analysis (Rvb= 0.74%); format: functional
MDA-MB-231 [11] = experiment: Induction of apoptosis in human MDA-MB-231 cells assessed as increase in nuclear chromatin condensation incubated for 48 hrs by Hoechst 33258 staining based fluorescence microscopic method; format: functional, cell-based
In short: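 MDA-MB-231 cells were grown 24 h and treated with 8.6, 12.4 or 17.3 μM for 48 h. They were then fixed 10 min, washed three times in PBS and stained 5 min with Hoechst 33258. Nuclear condensation was imaged by fluorescence microscopy (excitation 350 nm, emission 460 nm).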

MDA-MB-231 [12] = experiment: Induction of mitochondrial membrane potential loss in human MDA-MB-231 cells assessed as cell population with intact mitochondrial membrane potential by measuring red fluorescence at 17.3 uM incubated for 48 hrs by JC1 staining based flow cytometric analysis (reference value: 92.04%); format: functional
In short: (§3)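 MDA-MB-231 cells in DMEM/10% FBS exposed 48 h to 0, 8.6, 12.4 or 17.3 μM. Harvested cells stained with JC-1 for 15 min in the dark, then analysed by flow cytometry. Excitation 488 nm; green emission read at 525 nm, red at 590 nm. Output given as percent green-to-red fluorescence intensity ratio. Triplicate, mean ± SD.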

MDA-MB-231 [13] = experiment: Induction of cell cycle arrest in human MDA-MB-231 cells assessed as accumulation of cells at G2/M phase at 8.6 uM incubated for 48 hrs by PI/RNase staining based flow cytometric analysis (reference value: 10.4%); format: functional; in short: as §2
MDA-MB-231 [14] = experiment: Induction of mitochondrial membrane potential loss in human MDA-MB-231 cells cell population with mitochondrial membrane potential collapse by measuring green fluorescence at 17.3 uM incubated for 48 hrs by JC1 staining based flow cytometric analysis (reference value: 7.96%); format: functional; in short: as §3
MDA-MB-231 [15] = experiment: Induction of mitochondrial membrane potential loss in human MDA-MB-231 cells cell population with mitochondrial membrane potential collapse by measuring green fluorescence at 12.4 uM incubated for 48 hrs by JC1 staining based flow cytometric analysis (reference value: 7.96%); format: functional; in short: as §3
MDA-MB-231 [16] = experiment: Induction of mitochondrial membrane potential loss in human MDA-MB-231 cells assessed as cell population with intact mitochondrial membrane potential by measuring red fluorescence at 12.4 uM incubated for 48 hrs by JC1 staining based flow cytometric analysis (reference value: 92.04%); format: functional; in short: as §3
MDA-MB-231 [17] = experiment: Induction of apoptosis in human MDA-MB-231 cells assessed as late apoptotic cells at 12.4 uM incubated for 48 hrs by annexin V-FITC/PI based flow cytometric analysis (Rvb= 2.82%); format: functional
MDA-MB-231 [18] = experiment: Induction of cell cycle arrest in human MDA-MB-231 cells assessed as accumulation of cells at S phase at 12.4 uM incubated for 48 hrs by PI/RNase staining based flow cytometric analysis (reference value: 39.2%); format: functional; in short: as §2
MDA-MB-231 [19] = experiment: Induction of apoptosis in human MDA-MB-231 cells assessed as necrotic cells at 8.6 uM incubated for 48 hrs by annexin V-FITC/PI based flow cytometric analysis (Rvb= 0.74%); format: functional
MDA-MB-231 [20] = experiment: Induction of mitochondrial membrane potential loss in human MDA-MB-231 cells assessed as cell population with intact mitochondrial membrane potential by measuring red fluorescence at 8.6 uM incubated for 48 hrs by JC1 staining based flow cytometric analysis (reference value: 92.04%); format: functional; in short: as §3
HepG2 = experiment: Antiproliferative activity against human HepG2 cells assessed as cell viability at 24.7 uM incubated for 48 hrs by methylene blue assay relative to control; format: functional; conditions: HepG2, 48 h, read-out: Activity
In short: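 MDA-MB-231, MCF-7, HepG2 and LNCaP cells were grown in DMEM; HCT-116 and LO-2 in RPMI-1640; all with 10% FBS at 37 °C, 5% CO2. Cells seeded at 1.5 × 10^5 cells/mL and incubated overnight (~12 h), then exposed to 6.2–30.9 μM or 23.1–185.0 μM (final DMSO <0.1%) for 48 h. Read by methylene blue staining; viability = Abs treated/Abs untreated × 100%, triplicate.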

CC(C)=CCc1c2c(c(O)c3c(=O)cc(-c4ccc(O)cc4)oc13)C=CC(C)(C)O2 [LAXIFOLIN]
Activity (RAW264.7 [1]): Active | Activity (MDA-MB-231 [2]): 0.87% | viability at 12.4 µM (MDA-MB-231 [3]): 85.3% | Activity (MDA-MB-231 [4]): 29.5% | viability at 8.6 µM (MDA-MB-231 [5]): 88.3% | Activity (MDA-MB-231 [6]): 26.8% | Activity (MDA-MB-231 [7]): 0.96% | Activity (RAW264.7 [8]): Active | viability at 17.3 µM (MDA-MB-231 [9]): 68.9% | Activity (MDA-MB-231 [10]): 1.19% | Activity (MDA-MB-231 [11]): Dose-dependent effect | Activity (MDA-MB-231 [12]): 73.25% | Activity (MDA-MB-231 [13]): 11% | Activity (MDA-MB-231 [14]): 26.75% | Activity (MDA-MB-231 [15]): 15.7% | Activity (MDA-MB-231 [16]): 84.3% | Activity (MDA-MB-231 [17]): 12.89% | Activity (MDA-MB-231 [18]): 28.2% | Activity (MDA-MB-231 [19]): 1.04% | Activity (MDA-MB-231 [20]): 83.51% | viability at 24.7 µM (HepG2): 20%
